TRPC4 act – activators of mouse TRPC4 channel, primary screen, Fluo4 calcium, HEK293 TRPC4beta/mu-opioid cells; Short transient receptor potential channel 4 (Mus musculus), Q9QUQ5; Fluo4 calcium fluorescence; stronger effect = higher value; B-score at 10 µM; 310,000 tested, 0.49% active; AID 2237, 2010;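 active means B-score above 5 SD of library B-scores, and initial fluorescence ratio not above library mean plus 5 SD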;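 further: positive B-score marks a calcium rise read as TRPC4 activation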
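Assay system: HEK293 stable line with TRPC4beta plus mu-opioid receptor; schedule: 45 min room-temperature Fluo4 loading, 110 s read; technique: kinetic Fluo4 calcium fluorescence; evaluation: integrated baseline-normalised fluorescence ratio, converted to per-well B score; controls: buffer (low) and maximal DAMGO (high)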
TRPC4 PAM – positive allosteric modulators of TRPC4, primary screen, cell-based, mouse TRPC4beta, HEK293 mu-opioid, Fluo-4 calcium; Short transient receptor potential channel 4 (Mus musculus), Q9QUQ5; DAMGO EC20, Fluo-4 Ca2+ flux; stronger effect = higher value; B-score at 10 µM; 310,000 tested, 0.42% active;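 active means B-score of calcium response area above 5 SD of library B-scores, with initial fluorescence ratio within 5 SD of library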
TRPC6 act – mouse TRPC6 channel activators, primary screen, cell-based, HEK293, membrane potential dye. 310,000 tested, 0.13% active. Short transient receptor potential channel 6 (Mus musculus), Q61143. HEK293-TRPC6 membrane potential dye fluorescence; stronger effect = higher value. AID 2550, 2010. B-score at 10 µM;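 active means B-score of the integrated fluorescence ratio above library mean plus 3 SD, and starting fluorescence ratio within library mean plus 5 SD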;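 further: higher score means more depolarization so channel activation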
Target sequence (Q61143 whole entry, looked up): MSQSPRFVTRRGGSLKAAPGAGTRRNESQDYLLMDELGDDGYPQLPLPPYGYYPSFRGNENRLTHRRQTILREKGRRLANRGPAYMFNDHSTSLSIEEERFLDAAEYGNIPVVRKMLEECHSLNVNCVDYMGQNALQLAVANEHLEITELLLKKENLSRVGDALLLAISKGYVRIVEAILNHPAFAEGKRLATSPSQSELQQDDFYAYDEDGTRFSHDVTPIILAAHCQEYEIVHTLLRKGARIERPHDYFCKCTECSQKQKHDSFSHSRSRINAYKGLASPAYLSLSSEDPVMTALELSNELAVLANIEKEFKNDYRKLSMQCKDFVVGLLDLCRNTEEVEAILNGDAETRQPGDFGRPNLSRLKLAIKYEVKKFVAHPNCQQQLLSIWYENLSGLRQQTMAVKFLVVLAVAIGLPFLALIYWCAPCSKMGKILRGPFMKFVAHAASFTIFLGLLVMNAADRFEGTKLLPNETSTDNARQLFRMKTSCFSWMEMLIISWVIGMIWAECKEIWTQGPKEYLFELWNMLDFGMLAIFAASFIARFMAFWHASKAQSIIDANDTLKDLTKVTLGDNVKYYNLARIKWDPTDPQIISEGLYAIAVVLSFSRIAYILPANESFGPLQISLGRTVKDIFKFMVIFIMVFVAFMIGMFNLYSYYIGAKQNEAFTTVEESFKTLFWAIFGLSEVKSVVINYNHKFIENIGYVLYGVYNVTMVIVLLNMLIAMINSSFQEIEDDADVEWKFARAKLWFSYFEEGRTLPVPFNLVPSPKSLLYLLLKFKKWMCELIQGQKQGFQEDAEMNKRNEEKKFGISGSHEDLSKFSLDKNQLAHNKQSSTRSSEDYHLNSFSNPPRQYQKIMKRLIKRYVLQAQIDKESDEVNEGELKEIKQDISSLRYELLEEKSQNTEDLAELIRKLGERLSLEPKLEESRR
TRPC6 inhibitor – mouse TRPC6 channel inhibitors, primary screen, cell-based, HEK293, membrane potential dye | ACh-evoked depolarization; stronger effect = lower value | B-score at 10 µM | 310,000 tested, 1.1% active;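 active means B-score under library mean minus 3 SD, initial fluorescence not abnormally high, positive integrated signal ratio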;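 further: B-score derived from integrated fluorescence ratio over the kinetic read; more negative B-score means stronger inhibition of depolarization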
TRPC4 inh – inhibitors of mouse TRPC4 channel, primary screen, Fluo4 calcium, HEK293 TRPC4beta/mu-opioid cells | B-score at 10 µM | DAMGO-evoked Fluo4 calcium flux; stronger effect = lower value | Short transient receptor potential channel 4 (Mus musculus), Q9QUQ5 | 300,000 tested, 0.39% active | AID 2247, 2010;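 active means B-score over 3 SD under the library average, no early fluorescence shift, positive overall ratio signal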
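Assay system: HEK293 cells with stable TRPC4beta plus mu-opioid receptor expression; Probe or stimulus: DAMGO in two steps, submaximal then maximal; Dosing: single-point compound dosing; Measured by: Fluo4 calcium-dye fluorescence, kinetic read; Read-out basis: B score from integrated Fluo4 fluorescence ratio.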
TRPC4 sel inh 2 – mouse TRPC4 off-target activity of TRPC6 inhibitors, second screen. HEK293 TRPC4/MOR, membrane potential dye fluorescence; channel activated by saturating DAMGO dose. inhibition, % at 10 µM. AID 2776. shares compounds with TRPC6 inhibitor. 920 tested, 42% active;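 active means compounds whose fluorescence signal differed from control wells by over 3 SD, either direction, in both duplicate plates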
TRPC4 spec – mouse TRPC4 modulation by TRPC6 hits, confirmation, selectivity assay for TRPC6 inhibitor project, cell-based, HEK293 TRPC4/mu-opioid, membrane potential dye; shares compounds with TRPC6 inhibitor; membrane potential fluorescence; activity change, negative = inhibition, % at 10 µM; 920 tested, 61% active; AID 2777, 2010;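 active means rise or fall in signal beyond 3 SD of buffer-only wells in both replicate plates, either sign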;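 further: integrated kinetic ratio of fluorescence range over baseline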
HEK293 MPD ctr 2-1 – nonspecific membrane potential effects, parental HEK293, confirmation, counter-screen for TRPC6 inhibitor project, cell-based, second counter screen; 920 tested, 31% active; shares compounds with TRPC6 inhibitor; signal change vs control, % at 10 µM; AID 2779, 2010; parental HEK293 membrane potential dye fluorescence; maximal acetylcholine challenge after compound addition;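 active means membrane potential signal moving either way by over 3 SD of the maximum-effect control, in both duplicate plates, meaning non-specific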
HEK293 MPD ctr-1 – membrane potential modulation in parental HEK293, confirmation, counter-screen for TRPC6 inhibitor project, cell-based; membrane potential signal change, % at 10 µM; 920 tested, 60% active; shares compounds with TRPC6 inhibitor; AID 2780, 2010; parental HEK293 membrane potential dye fluorescence;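 active means membrane potential signal shifting up or down by more than 3 SD of buffer-only wells, on both duplicate plates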
HEK293 MPD ctr-2 – parental HEK293 membrane potential modulation, confirmation, counter-screen for TRPC6 modulator project, cell-based | shares compounds with TRPC6 inhibitor | membrane potential dye fluorescence | 2,400 tested, 51% active | membrane potential signal change, % at 10 µM;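 active means membrane potential signal moves up or down beyond 5 SD from buffer-only wells, on both duplicate plates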
HEK293 MPD ctr 2-2 – parental HEK293 nonspecific activity of TRPC6 modulators, second screen; inhibition, % at 10 µM; shares compounds with TRPC6 inhibitor; AID 488926; membrane potential dye fluorescence; after compound, maximal acetylcholine stimulation; 2,400 tested, 14% active;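 active means membrane potential signal drops by more than 5 SD from the mean control signal, in both duplicate plates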
TRPC4 ctr mod – TRPC4 modulation by TRPC6 hit compounds, confirmation, selectivity assay for TRPC6 modulator project, cell-based, HEK293 TRPC4/mu-opioid, membrane potential dye, mouse; percent change from control (negative = decrease, positive = increase), % at 10 µM; 2,400 tested, 69% active; shares compounds with TRPC6 inhibitor; membrane potential fluorescence;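 active means membrane potential signal moved up or down beyond 5 SD of buffer control wells, in both duplicate plates, actives on both sides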
TRPC4/MOR inh 2 – second check of whether TRPC6 modulators also affect mouse TRPC4; 2,400 tested, 55% active; shares compounds with TRPC6 inhibitor; inhibition, % at 10 µM; AID 488928; HEK293 TRPC4/mu-opioid, membrane potential dye fluorescence; stimulated with maximal-effect DAMGO;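 active means drop in membrane potential signal beyond 5 SD of the control wells in both duplicate plates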;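 further: TRPC4 counter screen for TRPC6 hits run under conditions tuned for TRPC6 not TRPC4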
TRPC6 inh conf – mouse TRPC6 channel inhibitors, confirmation, HEK293 cells, membrane potential dye, duplicate | shares compounds with TRPC6 inhibitor | ACh-evoked depolarization | inhibition, % at 10 µM | 3,300 tested, 43% active | AID 488960, 2010;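 active means fluorescence ratio falls more than 5 SD below the full-stimulation control mean, in both duplicate runs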;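 further: integrated fluorescence ratio of peak minus minimum over baseline after agonist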
TRPC6 act confirm – mouse TRPC6 channel activators, confirmation, HEK293 cells, membrane potential dye, duplicate. shares compounds with TRPC6 inhibitor. HEK293-TRPC6 membrane potential dye fluorescence, FDSS. activation, % at 10 µM. 2,800 tested, 11% active. AID 488961, 2010;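 active means ratio signal rise beyond 5 SD above unstimulated control wells' mean, seen in both duplicate runs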
Of the large screens only hits and unclear results are named; the others gave an inactive call (follow-up assays come after a bar, where shown). Most compounds without a hit are left out; they make up all but 2.3% or so of the library.

CC(=O)N1CCC(N(CCN2CCOCC2)C(=S)Nc2ccccc2C)CC1	none
CCN(CC)CCNC1=NCCn2c1cc1cc(OC)ccc12	TRPC6 inhibitor -6.7 | HEK293 MPD ctr-2 -145.5% | HEK293 MPD ctr 2-2 inactive | TRPC4 ctr mod -27.5% | TRPC4/MOR inh 2 43.5% | TRPC6 inh conf inactive | TRPC6 act confirm inactive
Oc1cccc2ccc(Nc3ccccn3)nc12	TRPC6 inhibitor -9.1 | TRPC4 sel inh 2 inactive | TRPC4 spec -15% | HEK293 MPD ctr 2-1 inactive | HEK293 MPD ctr-1 -180% | TRPC6 inh conf inactive | TRPC6 act confirm inactive
COc1ccc2cc(C(=O)/C=C/c3cc(OC)c(O)c(OC)c3)ccc2c1	none
CC(C)=CCc1c(O)c(CC=C(C)C)c2c(c1O)-c1cc(O)c(O)cc1CC2	none
O=C(NCc1cn(-c2ccccc2)nc1-c1ccccc1)c1cccc([N+](=O)[O-])c1	none
Cc1ccc(S(=O)(=O)N(C)C)cc1NC(=O)c1cccnc1Oc1ccccc1	none
Fc1ccc(COc2ccccc2CNCc2ccncc2)cc1	none
CN(C)CCN(C(=O)C1=COCCO1)c1nc2ccc(F)cc2s1	TRPC6 inhibitor -7 | HEK293 MPD ctr-2 -139% | HEK293 MPD ctr 2-2 inactive | TRPC4 ctr mod -30% | TRPC4/MOR inh 2 40% | TRPC6 inh conf inactive | TRPC6 act confirm inactive
COc1ccc(S(=O)(=O)NCCc2nnc3ccc(SCC(=O)Nc4nc(C)cs4)nn23)cc1	none
COC(=O)CSc1cccc2c1C(=O)CC2c1ccccc1 (stereo unspecified)	TRPC6 inhibitor -7.7 | TRPC4 sel inh 2 inactive | TRPC4 spec 1.9% | HEK293 MPD ctr 2-1 inactive | HEK293 MPD ctr-1 3.3% | TRPC6 inh conf inactive
Cc1ccc(N2C=Nc3ccc(C)c4nc(C)cc2c34)cc1	TRPC6 inhibitor -10 | HEK293 MPD ctr-2 -248% | HEK293 MPD ctr 2-2 64% | TRPC4 ctr mod -52% | TRPC4/MOR inh 2 74% | TRPC6 inh conf 60% | TRPC6 act confirm inactive
Cc1[nH]c2c(C)cccc2c1CCNS(=O)(=O)c1cccc([N+](=O)[O-])c1	TRPC6 inhibitor -8.69 | HEK293 MPD ctr-2 -100.5% | HEK293 MPD ctr 2-2 inactive | TRPC4 ctr mod -26.0% | TRPC4/MOR inh 2 31.5% | TRPC6 inh conf inactive | TRPC6 act confirm inactive
COc1ccc(NCc2nnc(SCC(=O)Nc3cccc(C)c3)o2)cc1	TRPC6 inhibitor -6.3 | HEK293 MPD ctr-2 inactive | HEK293 MPD ctr 2-2 inactive | TRPC4 ctr mod inactive | TRPC4/MOR inh 2 inactive | TRPC6 inh conf inactive | TRPC6 act confirm inactive
Cc1cc(C)c(S(=O)(=O)c2ccccc2C(C)C)c(=O)[nH]1	none
CCCc1n(CC)c2ccccc2[n+]1CC(O)COC1CCCCC1 (stereo unspecified)	none
O=C(c1ccc(Cl)c(S(=O)(=O)N2CCOCC2)c1)N(c1ccccn1)C1CCCCC1	TRPC6 inhibitor -6 | HEK293 MPD ctr-2 170% | HEK293 MPD ctr 2-2 inactive | TRPC4 ctr mod 30% | TRPC4/MOR inh 2 inactive | TRPC6 inh conf inactive
COc1ccc(C2Nc3cccc4cccc(c34)N2)cc1	TRPC6 inhibitor -5 | HEK293 MPD ctr-2 inactive | HEK293 MPD ctr 2-2 inactive | TRPC4 ctr mod -16% | TRPC4/MOR inh 2 45% | TRPC6 inh conf inactive | TRPC6 act confirm inactive
CCN(CC)CCCNC(=O)c1cc2nc3c(c(C(F)(F)F)n2n1)CCc1ccccc1-3	TRPC6 inhibitor -6.7 | TRPC4 sel inh 2 65% | TRPC4 spec inactive | HEK293 MPD ctr 2-1 inactive | HEK293 MPD ctr-1 0.8% | TRPC6 inh conf inactive | TRPC6 act confirm inactive
CC12CCC(=O)N1C(C(=O)Nc1cc(C(F)(F)F)ccc1N1CCCCC1)CS2 (stereo unspecified)	none
Cc1ccc(S(=O)(=O)N2C(=O)CCC2C(=O)N2CCCCC2)cc1 (stereo unspecified)	none
CSC1=N/C(=C\c2ccc(Cl)cc2)C(=O)N1N(C)C	none
Cc1ccc(C(=O)Nc2c(-c3cccs3)nc3cc(C)ccn23)cc1	none
CCC(C)NC(=O)CNC(=O)c1nn(-c2ccc(OC)cc2OC)c(=O)c2ccccc12 (stereo unspecified)	none
CN(C)c1ccc(NC(=O)CN2CCc3ccccc3C2)cc1	none
NC(=O)CSc1nnc(SCc2ccc(F)cc2)s1	none

Compound activity deposited in PubChem by Johns Hopkins Ion Channel Center.
